ChEMBL document CHEMBL3769392, “Synthesis, antiproliferative activities, and computational evaluation of novel isocoumarin and 3,4-dihydroisocoumarin derivatives” (Eur J Med Chem, 2016)
Converted amounts (≈) assume the structure as drawn.

System: MCF7
Assay: Antiproliferative activity against human MCF7 cells after 48 hrs by SRB assay
Type: functional
Settings: MCF7, 48 h
In short: (§1)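 Cells kept in RPMI 1640 with 5% FBS and 1% penicillin/streptomycin at 37 °C, 5% CO2, and used at passages 5–12. Seeded at 3 to 5 x 10^4 cells/mL and exposed 48 h to 0.25, 2.5, 25 and 250 µg/mL in DMSO/RPMI (final DMSO ≤ 0.25%). Doxorubicin 0.025–25 µg/mL served as positive control. Fixed with 50% TCA at T0 and at endpoint, SRB protein read at 540 nm. Growth was T0-corrected and GI50 taken by non-linear regression.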

Structure (SMILES) | GI50
COc1ccc2cc(COCCCc3cccnc3)oc(=O)c2c1 | 26.5 µg/mL (≈ 81.4 µM)
COc1ccc2cc(CCCSc3nnnn3-c3ccccc3)oc(=O)c2c1 | 45.7 µg/mL (≈ 116 µM)
COc1ccc2cc(CO)oc(=O)c2c1 | 32.6 µg/mL (≈ 158 µM)
O=c1oc(CO)cc2ccccc12 | 89.3 µg/mL (≈ 507 µM)
COc1ccc2cc(CCCn3nnnc3-c3ccccc3)oc(=O)c2c1 | 75.2 µg/mL (≈ 208 µM)

The next compounds have a lower GI50 than those just listed; values first:

GI50 | Structure (SMILES)
23.8 µg/mL (≈ 67.3 µM) | COc1ccc2cc(CCCOCCCc3cccnc3)oc(=O)c2c1
6 µg/mL (≈ 19.7 µM) | CCCCCOCCCc1cc2ccc(OC)cc2c(=O)o1

System: HaCaT
Assay: Selectivity index, ratio of GI50 for human HaCaT cells to GI50 for human NCI-ADR-RES cells
Type: functional
Settings: not given

Structure (SMILES) | RatioGI50
COc1ccc2cc(COCCCc3cccnc3)oc(=O)c2c1 | 0.94
COc1ccc2cc(CCCOCCCc3cccnc3)oc(=O)c2c1 | 1.4
CCCCCOCCCc1cc2ccc(OC)cc2c(=O)o1 | 0.74
COc1ccc2cc(CO)oc(=O)c2c1 | 0.84

System: not listed separately
Assay: Antiproliferative activity against human PC3 cells after 48 hrs by SRB assay
Type: functional
Settings: PC-3, 48 h
In short: as §1

Structure (SMILES) | GI50
COc1ccc2cc(COCCCc3cccnc3)oc(=O)c2c1 | 25 µg/mL (≈ 76.8 µM)
COc1ccc2cc(CCCOCCCc3cccnc3)oc(=O)c2c1 | 26.3 µg/mL (≈ 74.4 µM)
CCCCCOCCCc1cc2ccc(OC)cc2c(=O)o1 | 8 µg/mL (≈ 26.3 µM)
COc1ccc2cc(CCCSc3nnnn3-c3ccccc3)oc(=O)c2c1 | 144 µg/mL (≈ 366 µM)
COc1ccc2cc(CO)oc(=O)c2c1 | 49.2 µg/mL (≈ 239 µM)
O=c1oc(CO)cc2ccccc12 | 118 µg/mL (≈ 669 µM)
COc1ccc2cc(CCCn3nnnc3-c3ccccc3)oc(=O)c2c1 | 180 µg/mL (≈ 496 µM)

System: HaCaT
Assay: Selectivity index, ratio of GI50 for human HaCaT cells to GI50 for human U251 cells
Type: functional
Settings: not given

Structure (SMILES) | RatioGI50
COc1ccc2cc(COCCCc3cccnc3)oc(=O)c2c1 | 0.92
COc1ccc2cc(CCCOCCCc3cccnc3)oc(=O)c2c1 | 1.03
CCCCCOCCCc1cc2ccc(OC)cc2c(=O)o1 | 0.28
COc1ccc2cc(CCCSc3nnnn3-c3ccccc3)oc(=O)c2c1 | >5.77
COc1ccc2cc(CO)oc(=O)c2c1 | 0.8
COc1ccc2cc(CCCn3nnnc3-c3ccccc3)oc(=O)c2c1 | >3.71

System: HaCaT
Assay: Selectivity index, ratio of GI50 for human HaCaT cells to GI50 for human HT-29 cells
Type: functional
Settings: not given

Structure (SMILES) | RatioGI50
COc1ccc2cc(COCCCc3cccnc3)oc(=O)c2c1 | 1.02
COc1ccc2cc(CCCOCCCc3cccnc3)oc(=O)c2c1 | 1.08
CCCCCOCCCc1cc2ccc(OC)cc2c(=O)o1 | 0.19
COc1ccc2cc(CO)oc(=O)c2c1 | 1.67
O=c1oc(CO)cc2ccccc12 | 1.32

System: NCI-H460
Assay: Antiproliferative activity against human NCI-H460 cells after 48 hrs by SRB assay
Type: functional
Settings: NCI-H460, 48 h
In short: as §1

Structure (SMILES) | GI50
COc1ccc2cc(COCCCc3cccnc3)oc(=O)c2c1 | 29.6 µg/mL (≈ 91 µM)
COc1ccc2cc(CCCSc3nnnn3-c3ccccc3)oc(=O)c2c1 | ≥ 250 µg/mL
COc1ccc2cc(CO)oc(=O)c2c1 | 93.2 µg/mL (≈ 452 µM)
O=c1oc(CO)cc2ccccc12 | ≥ 250 µg/mL
COc1ccc2cc(CCCn3nnnc3-c3ccccc3)oc(=O)c2c1 | ≥ 250 µg/mL

The next lines start with the values.

GI50 | Structure (SMILES)
25.2 µg/mL (≈ 71.3 µM) | COc1ccc2cc(CCCOCCCc3cccnc3)oc(=O)c2c1
32 µg/mL (≈ 105 µM) | CCCCCOCCCc1cc2ccc(OC)cc2c(=O)o1

System: HT-29
Assay: Antiproliferative activity against human HT-29 cells after 48 hrs by SRB assay
Type: functional
Settings: HT-29, 48 h
In short: as §1

Structure (SMILES) | GI50
COc1ccc2cc(COCCCc3cccnc3)oc(=O)c2c1 | 25.8 µg/mL (≈ 79.3 µM)
COc1ccc2cc(CCCSc3nnnn3-c3ccccc3)oc(=O)c2c1 | ≥ 250 µg/mL
COc1ccc2cc(CO)oc(=O)c2c1 | 80.3 µg/mL (≈ 389 µM)
O=c1oc(CO)cc2ccccc12 | 168 µg/mL (≈ 956 µM)
COc1ccc2cc(CCCn3nnnc3-c3ccccc3)oc(=O)c2c1 | ≥ 250 µg/mL

The remaining lines, values ahead:

GI50 | Structure (SMILES)
25 µg/mL (≈ 70.7 µM) | COc1ccc2cc(CCCOCCCc3cccnc3)oc(=O)c2c1
28.3 µg/mL (≈ 93 µM) | CCCCCOCCCc1cc2ccc(OC)cc2c(=O)o1

System: U-251
Assay: Antiproliferative activity against human U251 cells after 48 hrs by SRB assay
Type: functional
Settings: U-251, 48 h
In short: as §1

Structure (SMILES) | GI50
COc1ccc2cc(COCCCc3cccnc3)oc(=O)c2c1 | 28.5 µg/mL (≈ 87.6 µM)
COc1ccc2cc(CCCSc3nnnn3-c3ccccc3)oc(=O)c2c1 | 43.3 µg/mL (≈ 110 µM)
COc1ccc2cc(CO)oc(=O)c2c1 | 167 µg/mL (≈ 811 µM)
O=c1oc(CO)cc2ccccc12 | ≥ 250 µg/mL
COc1ccc2cc(CCCn3nnnc3-c3ccccc3)oc(=O)c2c1 | 67.4 µg/mL (≈ 186 µM)

Results, then the compound that gave them:

GI50 | Structure (SMILES)
26.3 µg/mL (≈ 74.4 µM) | COc1ccc2cc(CCCOCCCc3cccnc3)oc(=O)c2c1
19.4 µg/mL (≈ 63.7 µM) | CCCCCOCCCc1cc2ccc(OC)cc2c(=O)o1

System: NCI-H460
Assay: Selectivity index, ratio of GI50 for human HaCaT cells to GI50 for human NCI-H460 cells
Type: functional
Settings: not given

Structure (SMILES) | RatioGI50
COc1ccc2cc(COCCCc3cccnc3)oc(=O)c2c1 | 0.89
COc1ccc2cc(CCCOCCCc3cccnc3)oc(=O)c2c1 | 1.07
CCCCCOCCCc1cc2ccc(OC)cc2c(=O)o1 | 0.17
COc1ccc2cc(CO)oc(=O)c2c1 | 1.44

System: not listed separately
Assay: Antiproliferative activity against human NCI-ADR-RES cells after 48 hrs by SRB assay
Type: functional
Settings: not given
In short: as §1

Structure (SMILES) | GI50
COc1ccc2cc(COCCCc3cccnc3)oc(=O)c2c1 | 28 µg/mL (≈ 86.1 µM)
COc1ccc2cc(CCCOCCCc3cccnc3)oc(=O)c2c1 | 19.3 µg/mL (≈ 54.6 µM)
CCCCCOCCCc1cc2ccc(OC)cc2c(=O)o1 | 7.4 µg/mL (≈ 24.3 µM)
COc1ccc2cc(CCCSc3nnnn3-c3ccccc3)oc(=O)c2c1 | ≥ 250 µg/mL
COc1ccc2cc(CO)oc(=O)c2c1 | 160 µg/mL (≈ 778 µM)
O=c1oc(CO)cc2ccccc12 | ≥ 250 µg/mL
COc1ccc2cc(CCCn3nnnc3-c3ccccc3)oc(=O)c2c1 | ≥ 250 µg/mL

System: HaCaT
Assay: Selectivity index, ratio of GI50 for human HaCaT cells to GI50 for human 786-0 cells
Type: functional
Settings: not given

Structure (SMILES) | RatioGI50
COc1ccc2cc(COCCCc3cccnc3)oc(=O)c2c1 | 0.92
COc1ccc2cc(CCCOCCCc3cccnc3)oc(=O)c2c1 | 0.94
CCCCCOCCCc1cc2ccc(OC)cc2c(=O)o1 | 0.22
COc1ccc2cc(CCCSc3nnnn3-c3ccccc3)oc(=O)c2c1 | >4.89
COc1ccc2cc(CO)oc(=O)c2c1 | 3.57
COc1ccc2cc(CCCn3nnnc3-c3ccccc3)oc(=O)c2c1 | >1.12

System: HaCaT
Assay: Selectivity index, ratio of GI50 for human HaCaT cells to GI50 for human PC3 cells
Type: functional
Settings: not given

Structure (SMILES) | RatioGI50
COc1ccc2cc(COCCCc3cccnc3)oc(=O)c2c1 | 1.05
COc1ccc2cc(CCCOCCCc3cccnc3)oc(=O)c2c1 | 1.03
CCCCCOCCCc1cc2ccc(OC)cc2c(=O)o1 | 0.69
COc1ccc2cc(CCCSc3nnnn3-c3ccccc3)oc(=O)c2c1 | >1.73
COc1ccc2cc(CO)oc(=O)c2c1 | 2.73
O=c1oc(CO)cc2ccccc12 | 1.88
COc1ccc2cc(CCCn3nnnc3-c3ccccc3)oc(=O)c2c1 | >1.39

System: HaCaT
Assay: Selectivity index, ratio of GI50 for human HaCaT cells to GI50 for human MCF7 cells
Type: functional
Settings: not given

Structure (SMILES) | RatioGI50
COc1ccc2cc(COCCCc3cccnc3)oc(=O)c2c1 | 0.99
COc1ccc2cc(CCCOCCCc3cccnc3)oc(=O)c2c1 | 1.13
CCCCCOCCCc1cc2ccc(OC)cc2c(=O)o1 | 0.92
COc1ccc2cc(CCCSc3nnnn3-c3ccccc3)oc(=O)c2c1 | >5.47
COc1ccc2cc(CO)oc(=O)c2c1 | 4.12
O=c1oc(CO)cc2ccccc12 | 2.49
COc1ccc2cc(CCCn3nnnc3-c3ccccc3)oc(=O)c2c1 | >3.32

System: 786-0
Assay: Antiproliferative activity against human 786-0 cells after 48 hrs by SRB assay
Type: functional
Settings: 786-0, 48 h
In short: as §1

Structure (SMILES) | GI50
COc1ccc2cc(COCCCc3cccnc3)oc(=O)c2c1 | 28.6 µg/mL (≈ 87.9 µM)
COc1ccc2cc(CCCSc3nnnn3-c3ccccc3)oc(=O)c2c1 | 51.1 µg/mL (≈ 130 µM)
COc1ccc2cc(CO)oc(=O)c2c1 | 37.6 µg/mL (≈ 182 µM)
O=c1oc(CO)cc2ccccc12 | ≥ 250 µg/mL
COc1ccc2cc(CCCn3nnnc3-c3ccccc3)oc(=O)c2c1 | 224 µg/mL (≈ 619 µM)

Further lines, results first:

GI50 | Structure (SMILES)
28.7 µg/mL (≈ 81.2 µM) | COc1ccc2cc(CCCOCCCc3cccnc3)oc(=O)c2c1
25.5 µg/mL (≈ 83.8 µM) | CCCCCOCCCc1cc2ccc(OC)cc2c(=O)o1

System: not listed separately
Assay: Cytotoxicity against human HaCaT cells after 48 hrs by SRB assay
Type: cell-based
Settings: not given
In short: as §1

Structure (SMILES) | GI50 at 48 h
COc1ccc2cc(COCCCc3cccnc3)oc(=O)c2c1 | 26.2 µg/mL (≈ 80.5 µM)
COc1ccc2cc(CCCOCCCc3cccnc3)oc(=O)c2c1 | 27 µg/mL (≈ 76.4 µM)
CCCCCOCCCc1cc2ccc(OC)cc2c(=O)o1 | 5.5 µg/mL (≈ 18.1 µM)
COc1ccc2cc(CCCSc3nnnn3-c3ccccc3)oc(=O)c2c1 | ≥ 250 µg/mL
COc1ccc2cc(CO)oc(=O)c2c1 | 134 µg/mL (≈ 652 µM)
O=c1oc(CO)cc2ccccc12 | 222 µg/mL (≈ 1260 µM)
COc1ccc2cc(CCCn3nnnc3-c3ccccc3)oc(=O)c2c1 | ≥ 250 µg/mL
